This is an account of results in PMC4338581 (Bioorganic & medicinal chemistry letters, 2014).

Data set [1] deals with MMP-7. The following applies: ref [37]; cited from earlier work.
The subject of data set [2] is HT-1080 xenografts. To be noted: ref [19], cited from earlier work.
Data set [3] has as its system albumin. To be noted: ref [26]; cited from earlier work.
For data set [4] the following is noted: ref [23]; cited from earlier work.
For data set [5], the target named is T1, MMP-9 (Homo sapiens, UniProt P14780). To be noted: ref [23]; cited from earlier work.
T1 sequence (P14780 94-707): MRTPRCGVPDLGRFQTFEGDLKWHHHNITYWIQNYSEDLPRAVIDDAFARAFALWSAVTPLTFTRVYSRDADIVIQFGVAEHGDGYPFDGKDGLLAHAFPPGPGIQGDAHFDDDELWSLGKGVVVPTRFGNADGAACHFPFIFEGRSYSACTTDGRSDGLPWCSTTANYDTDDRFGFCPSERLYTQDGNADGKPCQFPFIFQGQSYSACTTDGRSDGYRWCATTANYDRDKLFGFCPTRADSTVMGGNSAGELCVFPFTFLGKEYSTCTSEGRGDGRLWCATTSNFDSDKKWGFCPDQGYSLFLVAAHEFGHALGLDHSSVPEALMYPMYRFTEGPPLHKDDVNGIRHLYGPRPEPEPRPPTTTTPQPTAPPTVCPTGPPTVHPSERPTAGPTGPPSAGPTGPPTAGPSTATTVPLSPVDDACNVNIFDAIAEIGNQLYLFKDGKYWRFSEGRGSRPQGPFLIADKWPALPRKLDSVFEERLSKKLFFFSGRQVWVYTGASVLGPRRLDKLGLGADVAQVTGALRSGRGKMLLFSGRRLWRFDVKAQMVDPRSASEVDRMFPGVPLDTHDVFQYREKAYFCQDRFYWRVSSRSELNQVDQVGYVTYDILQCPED
Data set [6] deals with T2, MMP-2 (Homo sapiens, UniProt P08253).
T2 sequence (P08253 110-660): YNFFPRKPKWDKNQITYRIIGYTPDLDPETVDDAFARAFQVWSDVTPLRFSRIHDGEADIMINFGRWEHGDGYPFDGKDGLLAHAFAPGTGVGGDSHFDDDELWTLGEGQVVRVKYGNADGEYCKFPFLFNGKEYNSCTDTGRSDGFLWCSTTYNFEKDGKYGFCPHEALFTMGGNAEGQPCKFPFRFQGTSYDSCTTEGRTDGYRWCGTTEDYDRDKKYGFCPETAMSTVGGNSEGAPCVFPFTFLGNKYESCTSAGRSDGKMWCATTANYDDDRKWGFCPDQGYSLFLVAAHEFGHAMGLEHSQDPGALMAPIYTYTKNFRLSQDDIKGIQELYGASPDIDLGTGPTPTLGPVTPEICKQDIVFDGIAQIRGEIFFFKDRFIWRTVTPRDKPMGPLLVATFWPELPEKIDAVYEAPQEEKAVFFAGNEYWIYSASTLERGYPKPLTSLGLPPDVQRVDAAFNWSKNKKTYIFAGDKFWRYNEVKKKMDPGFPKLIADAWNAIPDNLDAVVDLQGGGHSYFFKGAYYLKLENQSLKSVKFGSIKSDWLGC
The following applies: ref [23]; cited from earlier work.

Data set [7] has as its system gelatinases (MMP-2 and MMP-9) versus other MMP family members. To be noted: ref [23], [24]; cited from earlier work.
Data set [8] is described as follows: Triple-helix melting temperature. It is filed as physicochemical. The following applies: from fluorescence melting curves; Table 1.
The target of data set [9] is T1, MMP-9. Put plainly: Enzyme kinetics. To be noted: λexcitation = 780 nm, λemission = 810 nm; for kcat: Michaelis-Menten; for Km: ± standard error of the mean. It is filed as biochemical.
Data set [10] addresses T2, MMP-2. Put plainly: Enzyme kinetics. The data set is classed as biochemical. To be noted: λexcitation = 780 nm, λemission = 810 nm; for kcat: Michaelis-Menten; for Km: ± standard error of the mean.
Data set [11] is described as follows: Fluorescence quenching efficiency, intact vs completely hydrolyzed. It is filed as physicochemical. To be noted: from variable temperature absorbance spectra and variable temperature fluorescence melting curves.
Data set [12] in a line: Variable temperature absorbance spectra. It is filed as physicochemical. The following applies: room temperature, PBS. Summed up:
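Dye-labelled triple-helical peptide conjugates in PBS; absorbance spectra recorded across a range of temperatures. Quenching efficiency was derived from these spectra together with variable-temperature fluorescence melting curves.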

The subject of data set [13] is HT-1080 xenografted tumors (gelatinase activity). Put plainly: FMT imaging of mice bearing HT-1080 fibrosarcoma xenografts. The following applies: 2 nmol i.v.
The subject of data set [14] is gelatinases (MMP-2 and MMP-9) versus other MMP family members. Put plainly: Substrate selectivity for gelatinases within the MMP family. It is filed as biochemical. The following applies: authors' summary statement.

Read-outs that look alike come from different tables or passages of the source. Marks after values point to notes of the source that are not given here.

Turning to `CC1(C)SCCN(S(=O)(=O)c2ccc(Oc3ccncc3)cc2)[C@H]1C(=O)NO` [Prinomastat, reference compound], in [1], the Ki is 54 nM. Besides, in data set [2] (with MMPSense, HT-1080 xenografts), the “reduction of tumor-associated fluorescence on co-administration” value is 2.5 fold.

As for `CC1(C)C(/C=C/C=C/C=C/C=C2/N(CCC(=O)O)c3ccc4ccccc4c3C2(C)C)=[N+](CCC(=O)O)c2ccc3ccccc3c21.[Br-]` [cypate], in [3], the “binding affinity to albumin” value is listed as “good binding affinity”.

Consider “(GPO)5GPK(Mca)GPPG~VVGEK(Dnp)GEN(GPO)5-NH2 [fTHP]”, for which the TM in data set [4] was 45.0 °C. Moreover, in data set [5], the Km was 8.1 µM, the kcat is 0.044 s⁻¹ and the kcat/KM is listed as 5.4 × 10^3 s^−1M^−1. In data set [6], the Km was 4.4 µM, the kcat is 0.061 s⁻¹ and the catalytic efficiency (kcat/KM) is on record as 14 × 10^3 s^−1M^−1. In addition, the “kcat/KM for gelatinases relative to other MMP family members” value in [7] is given as “more than 10 fold”.

For the compound “(GPO)5GPKGPPG~VVGEK(PEG2-cypate)GEQ(GPO)5 [cypate3-(PEG)2-THP]”, the TM in data set [8] is 45.5^b °C. Further, the kcat/KM in data set [9] was 9100 M⁻¹ s⁻¹; in data set [9] (Table 1), 9.1 × 10^3 s^−1M^−1; in [10] it was 9100 M⁻¹ s⁻¹; in data set [10] (Table 1), 9.1 × 10^3 s^−1M^−1. For the same compound, the kcat was determined as 0.202 s⁻¹ in data set [9] and 0.099 s⁻¹ in data set [10]. Besides, the Km was found to be 22.2 µM in [9] and 10.9 µM in [10]. The “quenching efficiency, comparison with and without PEG spacer” value in [11] is given as “similar”.

Turning to “(GPO)5GPKGPPG~VVGEK(cypate)GEQ(GPO)5 [cypate3-THP]”, the TM in data set [8] was 50.5^b °C. Moreover, in data set [12], the “additional absorption peak (aggregate)” value was 710 nm. The main absorption peak in data set [12] is on record as 780 nm. Moreover, in [12] (300 nM, up to 1.5 μM), the aggregation entry is listed as “significant intramolecular H-aggregation”. The kcat/KM in data set [9] was 6400 M⁻¹ s⁻¹; in data set [9] (Table 1), 6.4 × 10^3 s^−1M^−1; in data set [10], 6800 M⁻¹ s⁻¹; in data set [10] (Table 1), 6.8 × 10^3 s^−1M^−1. The kcat in data set [9] is 0.142 s⁻¹; in data set [10], 0.056 s⁻¹. Besides, the Michaelis-Menten constant (Km) in data set [9] stood at 22.3 µM; in data set [10] it was 8.19 µM. Besides, the “average tumor to background ratio” value in data set [13] (4 hours post-injection, n = 3) came to 10.2. Further, the clearance of fluorescence entry in data set [13] (after 24 h) was “slowly cleared from most tissues after 24 h”. In addition, in data set [13] (post-injection, n = 3), the “time of peak normalized fluorescence intensity” value came to 4 h. For the same compound, the “fluorescence enhancement within the tumor” value in [13] (abstract) was “significant fluorescence enhancement within the tumor”. Moreover, in data set [13] (pmol cypate/mm^3 tumor volume, 1 hour post-injection, n = 3), the “normalized tumor fluorescence intensity” value is on record as “relatively low”. Also, the “quenching efficiency, comparison with and without PEG spacer” value in [11] is “similar”. Moreover, in data set [14], the selectivity of hydrolysis result was “efficiently hydrolyzed selectively by MMP-2 and -9”.

With PLGVR [MMPSense], the “visualization of HT-1080 xenografts” value in [2] (NIR reflectance imaging) is reported as “enabled the visualization of the HT-1080 xenografts”.

One may read the Ki as the dissociation constant of the complex between target and ligand, obtained from inhibition or displacement. One may read the Km as the concentration of substrate that gives half-maximal velocity. As usually defined, the kcat is the maximal rate divided by the concentration of active sites. By kcat/KM is commonly meant the turnover number divided by the Michaelis constant.
